High-throughput results deposited in PubChem by several laboratories.
Rtt109 Vps75: inhibitors of C. albicans Rtt109/Vps75 HAT, primary screen, biochemical, ThioGlo CoA-SH fluorescence, plate reader | purified Rtt109/Vps75, 4 h | inhibition, % at 34.9 µM | 330,000 tested, 0.16% active | AID 540336, 2011;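 active = inhibition of at least 50% in every replicate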
TPT1 inh: Candida albicans TPT1 enzyme inhibitors, primary screen, biochemical, fluorescence polarization. tRNA 2'-phosphotransferase TPT1 (Candida albicans SC5314). recombinant caTPT1, FP RNA substrate dephosphorylation. inhibition, % at 5 µM. 300,000 tested, 0.81% active;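 active = inhibition above the mean of all tested compounds plus 3 SD, set per screening campaign, cut at about 24% in these data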
HNF4A DNA FP: change in binding of human HNF4A to DNA, primary screen, biochemical, fluorescence polarization, FITC-DNA | 1 h | activity change, % at 10 µM | 360,000 tested, 0.3% active; in the data active = activity change above about 30%, passing the limit was not always enough
CSN deneddyl inh: inhibitors of CSN-mediated cullin deneddylation, primary screen, biochemical, fluorescence polarization, uHTS. COP9 signalosome complex subunit 5 (Homo sapiens), Q92905. Purified CSN, SCF-Nedd8-OG deneddylation. inhibition, % at 12.5 µM. 360,000 tested, 0.38% active. AID 651999, 2013;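 active = pattern-corrected inhibition above about 35%, with an unprinted fluorescence ratio check between 0.5 and 1.5, limit read from the data, passing the limit was not always enough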
Target sequence (Q92905 whole entry, looked up, one chain of several): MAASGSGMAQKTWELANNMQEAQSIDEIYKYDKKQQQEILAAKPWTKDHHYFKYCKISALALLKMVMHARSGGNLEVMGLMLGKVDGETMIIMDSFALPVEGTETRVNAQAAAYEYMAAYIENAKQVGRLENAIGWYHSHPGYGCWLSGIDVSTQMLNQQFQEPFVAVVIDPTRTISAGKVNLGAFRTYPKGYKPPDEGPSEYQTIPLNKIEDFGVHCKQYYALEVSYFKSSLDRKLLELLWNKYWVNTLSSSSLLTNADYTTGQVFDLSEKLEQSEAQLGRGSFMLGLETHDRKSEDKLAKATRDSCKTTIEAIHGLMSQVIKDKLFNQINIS
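Assay system: HEK293T-derived human Csn5 enzyme; quantity: 0.24 nM enzyme; medium: Tris/NaCl/DTT buffer, pH 7.5; also added: substrate SCFSkp2-Nedd8OG, 10 nM; doses: 12.5 µM compound; schedule: 90 min reaction at room temperature; signal: FP; read-out: % inhibition of substrate cleavage by Csn5; benchmarks: substrate-only high control, full reaction low control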
TPT1 inh confirm: Candida albicans TPT1 inhibitors, confirmation, biochemical, fluorescence polarization, triplicate. inhibition, % at 5 µM. recombinant caTPT1, RNase T1 coupled. AID 2149, 2009. shares compounds with TPT1 inh. 2,400 tested, 74% active;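 active = inhibition above the primary screen limit, the mean inhibition of all tested compounds plus 3 SD, cut at about 25% in these data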
RNase T1 inh: RNase T1 inhibitors, counter-screen for TPT1 inhibitor project, biochemical, fluorescence polarization. shares compounds with TPT1 inh. inhibition, % at 5 µM. RNase T1 cleavage, 1536-well. 2,400 tested, 83% active;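 active = inhibition above the solvent-only control well mean plus 3 SD, limit set per screening run, cut at about 23% in these data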;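 also: inhibitors block cleavage so intact labeled substrate keeps polarization high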
Target sequence (P00651 whole entry, looked up): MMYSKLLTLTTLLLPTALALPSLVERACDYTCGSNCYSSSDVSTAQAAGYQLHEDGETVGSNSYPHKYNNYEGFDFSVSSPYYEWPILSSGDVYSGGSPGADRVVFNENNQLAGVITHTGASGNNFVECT
Each line names hits and unclear results; the compound was inactive in the other large screens (follow-up assays come after a bar, where shown). In the library only some 1.2% were active in any assay of this set; here they are far more common.

COCCNC(=O)/C(C#N)=C/c1ccc(N2CCOCC2)o1	TPT1 inh 157 | TPT1 inh confirm 169 | RNase T1 inh 164
Cc1ccc(-c2nc3sc(C#N)c(N)n3c(=O)c2C#N)cc1	TPT1 inh 24 (no result: Rtt109 Vps75) | TPT1 inh confirm 35 | RNase T1 inh 48
COc1ccc(-c2ccc(-c3noc(-c4ccccc4C)n3)c(OC)n2)cc1	none
Nc1nc(SCC(=O)c2ccc(Br)s2)n[nH]1	none
CCN1CCN(c2cc(N3CCN(C(=O)c4ccco4)CC3)c3c4c(onc24)-c2ccccc2C3=O)CC1	TPT1 inh 40 | TPT1 inh confirm 43 | RNase T1 inh inactive
CCOCCCNc1nc2c(C)cccn2c(=O)c1/C=C1\SC(=S)N(C(C)CC)C1=O (centres undefined)	TPT1 inh 135 | TPT1 inh confirm 157 | RNase T1 inh 145
FC(F)(F)c1cc(CCN2C(=S)NC[C@@H]2CC2CCCCC2)cc(C(F)(F)F)c1	none
O=C(c1ccccc1O)N1CCOCC1	none
Cc1ccc(NC(=O)CNC(=O)c2ccco2)c(Cl)c1	none (no result: Rtt109 Vps75)
Nc1nc2ccccc2cc1C(=O)NCCCCc1ccccc1	none (no result: Rtt109 Vps75, TPT1 inh)
O=C(c1ccccc1)C1Oc2ccccc2C2CC(c3cccs3)=NN12 (centres undefined)	none
COc1ccc(CCNC(=O)C(C)SCc2ccccc2)cc1 (centres undefined)	none
COc1cccc(NC2=Nc3cccc4cccc2c34)c1	TPT1 inh 25 | TPT1 inh confirm 35 | RNase T1 inh 44
COc1ccccc1N1C(=O)C2C(C(=O)c3ccccc3)=NN(c3ccc(C)cc3)C2C1=O (centres undefined)	TPT1 inh 51 (no result: Rtt109 Vps75) | TPT1 inh confirm 65 | RNase T1 inh 73
COc1ccc(NC(=O)CCNS(=O)(=O)c2ccc(Cl)c([N+](=O)[O-])c2)cc1S(N)(=O)=O	none
O=[N+]([O-])c1ccc(N2CCN(CC3CCCCC3)CC2)cc1	none
CCOC(=O)/C=c1\s/c(=C\c2ccc3c(c2)OCCO3)c(=O)n1CC(=O)NCC1CCCO1 (centres undefined)	none
Nc1nc(COC(=O)c2ccc3c(c2)OCCO3)nc(Nc2ccccc2)n1	none (no result: TPT1 inh)
COc1cc2c(cc1OC)CN(C(=O)C1CCN(S(=O)(=O)c3ccccc3F)CC1)CC2	none
CC(NS(=O)(=O)c1ccc(F)cc1)C(c1cccs1)N1CCOCC1 (centres undefined)	none
COc1ccccc1NC(=O)/C(C#N)=C/c1cc([N+](=O)[O-])ccc1N1CCCC1	TPT1 inh 38 | TPT1 inh confirm 74 | RNase T1 inh 85
Cc1cc(C)c(NC(=O)CCCn2c(=O)oc3ccccc32)c(C)c1	none (no result: TPT1 inh)
O=C(c1ccc(N2CCCC2=O)cc1)N1CCOCC1	TPT1 inh 65 | TPT1 inh confirm inactive | RNase T1 inh inactive
CCCC(=O)N1CCCC(c2cc(C(=O)Nc3ccccc3)no2)C1 (centres undefined)	none (no result: Rtt109 Vps75, TPT1 inh)
Oc1ccc(/C=N/Nc2ccnc3cc(Cl)ccc23)c(O)c1O	TPT1 inh 33 | TPT1 inh confirm inactive | RNase T1 inh inactive
CC1(C)CC(=O)C2=C(C1)OC(N)=C(C#N)C21CCN(Cc2ccccc2)CC1	TPT1 inh 27 | TPT1 inh confirm inactive | RNase T1 inh 32
Cc1nc2ccccc2n1/N=C/c1ccc([N+](=O)[O-])s1	TPT1 inh 28 | TPT1 inh confirm 36 | RNase T1 inh 59
CCOC(=O)/C=c1\s/c(=C\c2ccccc2C)c(=O)n1CC(=O)NCc1ccc2c(c1)OCO2	TPT1 inh 41 | TPT1 inh confirm 30 | RNase T1 inh 43
CC(NS(=O)(=O)c1cccc(C(=O)NCc2ccncc2)c1)c1ccccc1 (centres undefined)	none (no result: TPT1 inh)
O=C(CCc1nc2ccccc2c(=O)[nH]1)N1CCCc2ccccc21	none
